Measured values taken from ChEMBL document CHEMBL1157913, “Development of a new generation of 4-aminoquinoline antimalarial compounds using predictive pharmacokinetic and toxicology models” (J Med Chem, 2010).

What was measured:
[1] = Tmax in CD1 mouse at 50 mg/kg, po; type: ADME, organism-based; set-up: dose 50 mg/kg, route oral; conditions: in vivo
Method in brief: (§1)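 Male CD-1 mice given one 50 mg/kg oral gavage dose (n = 3), vehicle 0.9% saline or 5% DMSO/95% PEG300 depending on compound. Retro-orbital blood into EDTA under isoflurane at 15, 30, 60 min and 2, 4, 8, 10, 24, 48 h (3 mice per time point). Plasma analysed by LC-MS/MS; AUC0-t, Cmax, Tmax, t1/2 derived by noncompartmental software.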

[2] = Permeability by PAMPA assay at pH 5.0; type: ADME
[3] = AUClast in CD1 mouse at 50 mg/kg, po; type: ADME, organism-based; set-up: time 0 - last, dose 50 mg/kg, route oral; conditions: plasma; method in brief: as §1
[4] = Permeability by PAMPA assay at pH 7.4; type: ADME
Method in brief: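 Double-sink PAMPA, GIT-0 lipid-coated filter. Donor 50 μM final (from DMSO stock) at pH 5.0, 6.2 or 7.4; acceptor pH 7.4. Stirred 30 min (40 μm aqueous boundary layer), constant humidity. Both compartments read by UV absorbance 250–500 nm; Pe (cm/s) calculated, four wells per pH, mean ± SD.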

[5] = Cmax in CD1 mouse at 50 mg/kg, po; type: ADME, organism-based; set-up: dose 50 mg/kg, route oral; conditions: in vivo; method in brief: as §1
[6] = Toxicity in po dosed CD1 mouse administered qd for 7 days; type: organism-based; conditions: in vivo
Method in brief: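 Male and female CD-1 mice (6–8 weeks, n = 5/sex/dose group) received oral gavage once daily for 7 days at 50, 100, 200 or 100, 200, 400 mg/kg/day, depending on the article. The article was suspended daily in 5% DMSO:95% PEG 300, and vehicle-treated animals served as controls. Body weights were taken predose, on day 4 and on day 8. Day-8 retro-orbital blood went to hematology and serum chemistry, followed by necropsy with histopathology and organ weights. MTD was estimated.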

[7] = Permeability by PAMPA assay at pH 6.2; type: ADME

| Structure (SMILES) | Tmax [1] | permeability [2] | AUC(0-t) [3] | permeability [4] | Cmax [5] | MTD at 168 h [6] | permeability [7] |
| --- | --- | --- | --- | --- | --- | --- | --- |
| Clc1ccc2c(NCCCNCc3cccc4c3OCO4)ccnc2c1 | 120 min | 19 ×10⁻⁶ cm/s | 2.03 µM·h | 2400 ×10⁻⁶ cm/s | 240 nM | 100 mg/kg | 979 ×10⁻⁶ cm/s |
| COc1cccc(CNCCCNc2ccnc3cc(Cl)ccc23)c1O | 240 min |  | 0.62 µM·h | 1363 ×10⁻⁶ cm/s | 65.9 nM | 400 mg/kg |  |
| CCN(CC)CCCC(C)Nc1ccnc2cc(C(F)(F)F)ccc12 (stereo not drawn) |  | 2 ×10⁻⁶ cm/s |  | 2704 ×10⁻⁶ cm/s |  |  | 235 ×10⁻⁶ cm/s |
| CCCN(CCCNc1ccnc2cc(Cl)ccc12)CC1CC1 | 30 min |  | 6.79 µM·h | 1109 ×10⁻⁶ cm/s | 437 nM |  | 2 ×10⁻⁶ cm/s |
| CCN(CC)CCCC(C)Nc1ccnc2cc(Oc3ccccc3)ccc12 (stereo not drawn) | 30 min |  | 0.726 µM·h |  | 261 nM |  |  |
| CCN(CC)CCCC(C)Nc1ccnc2cc(Cl)ccc12 (stereo not drawn) [CHLOROQUINE] | 30 min |  | 2.64 µM·h | 775 ×10⁻⁶ cm/s | 444 nM |  | 51 ×10⁻⁶ cm/s |
